Measurements of several laboratories.
Lines come from different studies, so protocols differ. In brackets after ≈: the same amount, converted by molar mass.

Compound	organism	test	system	conditions	quantity	result
Cc1ccc(-c2nn(-c3ccccc3)cc2C=c2sc(=CC#N)[nH]c2=O)cc1	Acinetobacter baumannii	microbial growth, well diffusion	–	100000 µg/mL	inhibition zone	14 mm
CCCCCCC/C=C/C(=O)N1C(=O)/C(=C(/C)O)C(=O)C1CCC(=O)O (stereo not shown)	Proteus mirabilis	microbial growth	ATCC25933	–	MIC	> 200 µg/mL
CCOC(=O)N[C@H](C(=O)N1CCC[C@H]1C(=O)Nc1cccc(C#CC#Cc2cccc(NC(=O)[C@@H]3CCCN3C(=O)[C@@H](NC(=O)OCC)C(C)C)c2)c1)C(C)C	Hepatitis C virus	viral replication, inhibitor, luciferase	Huh-5-2, GETYPE1B	72 h, replicon	EC50	451 nM
Nc1nc(-c2ccccc2)nc2[nH]nc(Nc3ccc(C(F)(F)F)cc3)c12	Enterovirus B	cytopathic effect	HeLa, CVB3	–	IC50	140 nM
CC(C)[C@H](NC(=O)OCc1ccccc1)C(=O)N1CCC[C@H]1C(=O)Nc1cccc(C#CC#Cc2cccc(NC(=O)[C@@H]3CCCN3C(=O)[C@@H](NC(=O)OCc3ccccc3)C(C)C)c2)c1	Hepatitis C virus	viral replication, inhibitor, luciferase	Huh-5-2, GETYPE1B	72 h, replicon	EC50	> 10000 nM
CC(=O)OC[C@@]1(C)[C@H]2CC[C@@H]3CN(Cc4ccccc4C)[C@@H](C4=CCOC4=O)C[C@H]3[C@]2(C)CC[C@H]1OC(C)=O	unidentified human coronavirus	cytopathic effect	MRC5	25 µM, 72 h	inhibition	71.4%
Cc1cn([C@H]2C[C@H](N=[N+]=[N-])[C@@H](CO)O2)c(=O)[nH]c1=O	Hepatitis C virus	viral replication, inhibitor	Huh-7	replicon	EC50	> 10000 nM
Nc1nc(NS(=O)(=O)c2ccccc2)nc(-c2ccc(F)cc2)c1-c1nc2ccccc2s1	Enterovirus B	plaque formation	BGM, B4	–	IC50	93 µg/mL
CC(C)Oc1c(NC(=O)c2ccc(NC(=O)[C@H](CC(N)=O)NC(=O)c3ccc(NC(=O)c4ccc(C#N)cn4)cc3)cc2)ccc(C(=O)Nc2ccc(C(=O)O)cc2)c1O	Proteus mirabilis	microbial growth	DSM4479	–	MIC	4 µg/mL (≈ 4.92 µM)
Cc1c(NC(=O)CC2=NC(=O)CS2)c(=O)n(-c2ccccc2)n1C	Acinetobacter baumannii	microbial growth, well diffusion	–	100000 µg/mL	inhibition zone	26 mm
Nc1nc(Cl)c2ncn([C@@H]3O[C@H](CO)[C@@H](F)[C@@H]3F)c2n1	Hepatitis C virus	viral replication, inhibitor	Huh-7	replicon	EC50	> 10000 nM
CCCN1C[C@H]2CC[C@@H]3[C@](C)(COC(C)=O)[C@H](OC(C)=O)CC[C@@]3(C)[C@@H]2C[C@@H]1C1=CCOC1=O	unidentified human coronavirus	cytopathic effect	MRC5	25 µM, 72 h	inhibition	45.8%
CCOC(=O)c1c(N)csc1-c1cn(-c2ccccc2)nc1-c1ccccc1	Acinetobacter baumannii	microbial growth, well diffusion	–	100000 µg/mL	inhibition zone	20 mm
CCCCCCC/C=C/C(=O)N1C(=O)/C(=C(\O)c2ccc(O)cc2)C(=O)C1CC(C)C (stereo not shown)	Proteus mirabilis	microbial growth	ATCC25933	–	MIC	> 200 µg/mL
CC(=O)OC[C@@]1(C)[C@H]2CC[C@@H]3CN(C(C)C)[C@@H](C4=CCOC4=O)C[C@H]3[C@]2(C)CC[C@H]1OC(C)=O	unidentified human coronavirus	cytopathic effect	MRC5	25 µM, 72 h	inhibition	80%
CCCCCCC/C=C/C(=O)N1C(=O)/C(=C(\O)c2ccncc2)C(=O)C1CC(C)C (stereo not shown)	Proteus mirabilis	microbial growth	ATCC25933	–	MIC	> 200 µg/mL
Nc1nc(N)c2ncn([C@H]3O[C@H](CO)[C@@H](F)[C@@H]3F)c2n1	Hepatitis C virus	viral replication, inhibitor	Huh-7	replicon	EC90	> 10000 nM
CCCCCCC/C=C/C(=O)N1CC(=O)/C(=C(\C)O)C1=O	Proteus mirabilis	microbial growth	ATCC25933	–	MIC	> 200 µg/mL
OC[C@H]1O[C@@H](n2cnc3c(NCc4ccccc4)nc(Cl)nc32)[C@@H](F)[C@@H]1F	Hepatitis C virus	viral replication, inhibitor	Huh-7	replicon	EC90	9900 nM
N#CC(=Cc1ccccc1O)C1=NC(=O)C(=Cc2cn(-c3ccccc3)nc2-c2ccccc2)S1	Acinetobacter baumannii	microbial growth, well diffusion	–	100000 µg/mL	inhibition zone	25 mm
COC(=O)N[C@H](CC(C)C)C(=O)N1CCC[C@H]1C(=O)Nc1cccc(C#CC#Cc2cccc(NC(=O)[C@@H]3CCCN3C(=O)[C@@H](CC(C)C)NC(=O)OC)c2)c1	Hepatitis C virus	viral replication, inhibitor, luciferase	GETYPE4A	replicon	EC50	18.6 nM
N#CC(=Cc1ccc([N+](=O)[O-])cc1)C1=NC(=O)C(=Cc2cn(-c3ccccc3)nc2-c2ccccc2)S1	Acinetobacter baumannii	microbial growth, well diffusion	–	100000 µg/mL	inhibition zone	19 mm

Compound	organism	test	system	conditions	quantity	result
COC(=O)N[C@H](C(=O)N1CCC[C@H]1c1ncc(-c2ccc(-c3ccc(-c4cnc([C@@H]5CCCN5C(=O)[C@@H](NC(=O)OC)C(C)C)[nH]4)cc3)cc2)[nH]1)C(C)C	Hepatitis C virus	viral replication, inhibitor	GETYPE1A	replicon	EC50	0.05 nM
COc1nc(OC)c2ncn([C@@H]3O[C@H](CO)[C@@H](F)[C@@H]3F)c2n1	Hepatitis C virus	viral replication, inhibitor	Huh-7	replicon	EC50	> 10000 nM
CCOC(=O)N[C@H](CC(C)C)C(=O)N1CCC[C@H]1C(=O)Nc1cccc(C#CC#Cc2cccc(NC(=O)[C@@H]3CCCN3C(=O)[C@@H](CC(C)C)NC(=O)OCC)c2)c1	Hepatitis C virus	viral replication, inhibitor, luciferase	Huh-5-2, GETYPE1B	72 h, replicon	EC50	0.0411 nM
Nc1nc(NS(=O)(=O)c2ccccc2)ncc1-c1nc2ccccc2s1	Enterovirus B	plaque formation	BGM, B4	–	IC50	85 µg/mL
CC(C)Oc1c(NC(=O)c2ccc(NC(=O)c3ccc(NC(=O)[C@H](CC(N)=O)NC(=O)c4ccc(NC(=O)c5ccc(C#N)cn5)cc4)cc3)c(OC(C)C)c2O)ccc(C(=O)O)c1O	Proteus mirabilis	microbial growth	DSM4479	–	MIC	8 µg/mL (≈ 9.02 µM)
CCOC(=O)N[C@H](C(=O)N1CCC[C@H]1C(=O)Nc1ccc(C#CC#Cc2ccc(NC(=O)[C@@H]3CCCN3C(=O)[C@@H](NC(=O)OCC)C(C)C)cc2)cc1)C(C)C	Hepatitis C virus	viral replication, inhibitor, luciferase	Huh-5-2, GETYPE1B	72 h, replicon	EC50	90 nM
CC1(C)OC[C@@]2(C)[C@H]3CC[C@@H]4CN(Cc5ccc(F)c(Cl)c5)[C@@H](C5=CCOC5=O)C[C@H]4[C@]3(C)CC[C@H]2O1	unidentified human coronavirus	cytopathic effect	MRC5	25 µM, 72 h	inhibition	51.6%
COC(=O)N[C@H](C(=O)N1CCC[C@H]1c1nc(-c2ccc(-c3ccc(-c4c[nH]c([C@@H]5CCCN5C(=O)[C@@H](NC(=O)OC)C(C)C)n4)cc3)cc2)c[nH]1)C(C)C	Hepatitis C virus	viral replication, inhibitor, luciferase	GETYPE4A	replicon	EC50	0.021 nM
N#CC(=Cc1cn(-c2ccccc2)nc1-c1ccccc1)C1=NC(=O)CS1	Acinetobacter baumannii	microbial growth, well diffusion	–	100000 µg/mL	inhibition zone	26 mm
Nc1nc(Cl)c2ncn([C@@H]3O[C@H](COC(=O)c4ccccc4)[C@@H](F)[C@@H]3F)c2n1	Hepatitis C virus	viral replication, inhibitor	Huh-7	replicon	EC50	4700 nM
Cc1ccc(S(=O)(=O)Nc2ncc(-c3nc4ccccc4s3)c(N)n2)cc1	Enterovirus B	plaque formation	BGM, B4	–	IC50	110 µg/mL
CCCCCCC/C=C/C(=O)N1C(=O)/C(=C(/C)O)C(=O)C1CCCCN (stereo not shown)	Proteus mirabilis	microbial growth	ATCC25933	–	MIC	> 200 µg/mL
CCOC(=O)C=c1[nH]c(=O)c(=Cc2cn(-c3ccccc3)nc2-c2ccc(C)cc2)s1	Acinetobacter baumannii	microbial growth, well diffusion	–	100000 µg/mL	inhibition zone	11 mm
CC(=O)OC[C@@]1(C)[C@H]2CC[C@@H]3CN(Cc4cccs4)[C@@H](C4=CCOC4=O)C[C@H]3[C@]2(C)CC[C@H]1OC(C)=O	unidentified human coronavirus	cytopathic effect	MRC5	25 µM, 72 h	inhibition	31.2%
COc1nc(Cl)nc2c1ncn2[C@@H]1O[C@H](CO)[C@@H](F)[C@@H]1F	Hepatitis C virus	viral replication, inhibitor	Huh-7	replicon	EC90	> 10000 nM
CC(=O)OC[C@@]1(C)[C@H]2CC[C@@H]3CN(Cc4cccc5ccccc45)[C@@H](C4=CCOC4=O)C[C@H]3[C@]2(C)CC[C@H]1OC(C)=O	unidentified human coronavirus	cytopathic effect	MRC5	25 µM, 72 h	inhibition	106%
CCCCCCC/C=C/C(=O)N1C(=O)/C(=C(/C)O)C(=O)C1Cc1ccc(O)cc1 (stereo not shown)	Proteus mirabilis	microbial growth	ATCC25933	–	MIC	> 200 µg/mL
CC(=O)OC[C@@]1(C)[C@H]2CC[C@@H]3CN(Cc4cccc(Cl)c4)[C@@H](C4=CCOC4=O)C[C@H]3[C@]2(C)CC[C@H]1OC(C)=O	unidentified human coronavirus	cytopathic effect	MRC5	25 µM, 72 h	inhibition	116%
N#Cc1cc(-c2nc3ccccc3s2)c(=O)n(NS(=O)(=O)c2ccccc2)c1N	Enterovirus B	plaque formation	BGM, B4	–	IC50	84 µg/mL
CC(=O)OC[C@@]1(C)[C@H]2CC[C@@H]3CN(Cc4ccc([N+](=O)[O-])cc4)[C@@H](C4=CCOC4=O)C[C@H]3[C@]2(C)CC[C@H]1OC(C)=O	unidentified human coronavirus	cytopathic effect	MRC5	25 µM, 72 h	inhibition	44.6%
CCCCOC(=O)N[C@H](C(=O)N1CCC[C@H]1C(=O)Nc1ccc(C#CC#Cc2ccc(NC(=O)[C@@H]3CCCN3C(=O)[C@@H](NC(=O)OCCCC)C(C)C)cc2)cc1)C(C)C	Hepatitis C virus	viral replication, inhibitor, luciferase	Huh-5-2, GETYPE1B	72 h, replicon	EC50	919 nM
